Assay results from ChEMBL document CHEMBL1147862, “Studies on synthesis and pharmacological activities of 3,6-disubstituted-1,2,4-triazolo[3,4-b]-1,3,4-thiadiazoles and their dihydro analogues” (2007).

Experiments:
Format in all cases: functional
Bacillus subtilis [1] = assay: Antibacterial activity against Bacillus subtilis at 30 ug/ml by agar plate diffusion technique; settings: read-out: IZ
Candida albicans [2] = assay: Antifungal activity against Candida albicans at 10 ug/ml by paper disc method; settings: read-out: IZ
Staphylococcus aureus [3] = assay: Antibacterial activity against Staphylococcus aureus at 20 ug/ml by agar plate diffusion technique; settings: read-out: IZ
Mus musculus [4] = assay: Analgesic activity in Swiss mouse assessed as increase in reaction time at 20 mg/kg, po after 90 mins by Eddy's hot plate technique
How it was run: (§1)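 Swiss mice of either sex, 25–35 g, placed one at a time on a hot plate held at 55 °C. End point is paw licking or jumping, whichever comes first, with a 15 s cut-off to avoid paw injury. Reaction time is recorded and reported as percent increase in reaction time.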

Pseudomonas aeruginosa [5] = assay: Antibacterial activity against Pseudomonas aeruginosa at 10 ug/ml by agar plate diffusion technique; settings: read-out: IZ
Staphylococcus aureus [6] = assay: Antibacterial activity against Staphylococcus aureus at 10 ug/ml by agar plate diffusion technique; settings: read-out: IZ
Pseudomonas aeruginosa [7] = assay: Antibacterial activity against Pseudomonas aeruginosa at 30 ug/ml by agar plate diffusion technique; settings: read-out: IZ
Aspergillus niger [8] = assay: Antifungal activity against Aspergillus niger at 20 ug/ml by paper disc method; settings: read-out: IZ
Mus musculus [9] = assay: Analgesic activity in Swiss mouse assessed as increase in reaction time at 20 mg/kg, po after 60 mins by Eddy's hot plate technique; how it was run: as §1
Escherichia coli [10] = assay: Antibacterial activity against Escherichia coli at 30 ug/ml by agar plate diffusion technique; settings: read-out: IZ
Aspergillus niger [11] = assay: Antifungal activity against Aspergillus niger at 30 ug/ml by paper disc method; settings: read-out: IZ
Staphylococcus aureus [12] = assay: Antibacterial activity against Staphylococcus aureus at 30 ug/ml by agar plate diffusion technique; settings: read-out: IZ
Mus musculus [13] = assay: Analgesic activity in Swiss mouse assessed as increase in reaction time at 20 mg/kg, po after 30 mins by Eddy's hot plate technique; how it was run: as §1
Rattus norvegicus [14] = assay: Antiinflammatory activity in Wistar Albino rat assessed as inhibition of carrageenan-induced paw oedema at 20 mg/kg after 4 hrs relative to control
How it was run: (§2)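 Wistar albino rats, 150–200 g, six per group, dosed orally with a 20 mg/kg suspension; control gets 0.1 ml 1% gum acacia. After 30 min, 0.1 ml 1% carrageenan in saline is injected subplantar into the right hind paw. Paw volume is read by plethysmograph at 0–4 h. Inhibition = 100(1 − Vtest/Vcontrol) on mean volume increase.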

Candida albicans [15] = assay: Antifungal activity against Candida albicans at 20 ug/ml by paper disc method; settings: read-out: IZ
Aspergillus niger [16] = assay: Antifungal activity against Aspergillus niger at 10 ug/ml by paper disc method; settings: read-out: IZ
Pseudomonas aeruginosa [17] = assay: Antibacterial activity against Pseudomonas aeruginosa at 20 ug/ml by agar plate diffusion technique; settings: read-out: IZ
Bacillus subtilis [18] = assay: Antibacterial activity against Bacillus subtilis at 10 ug/ml by agar plate diffusion technique; settings: read-out: IZ
Rattus norvegicus [19] = assay: Antiinflammatory activity in Wistar Albino rat assessed as inhibition of carrageenan-induced paw oedema at 20 mg/kg after 3 hrs relative to control; how it was run: as §2
Bacillus subtilis [20] = assay: Antibacterial activity against Bacillus subtilis at 20 ug/ml by agar plate diffusion technique; settings: read-out: IZ
Rattus norvegicus [21] = assay: Antiinflammatory activity in Wistar Albino rat assessed as inhibition of carrageenan-induced paw oedema at 20 mg/kg after 1 hr relative to control; how it was run: as §2
Escherichia coli [22] = assay: Antibacterial activity against Escherichia coli at 20 ug/ml by agar plate diffusion technique; settings: read-out: IZ
Escherichia coli [23] = assay: Antibacterial activity against Escherichia coli at 10 ug/ml by agar plate diffusion technique; settings: read-out: IZ
Candida albicans [24] = assay: Antifungal activity against Candida albicans at 30 ug/ml by paper disc method; settings: read-out: IZ
Rattus norvegicus [25] = assay: Antiinflammatory activity in Wistar Albino rat assessed as inhibition of carrageenan-induced paw oedema at 20 mg/kg after 2 hrs relative to control; how it was run: as §2

Row | Structure (SMILES) | zone of inhibition at 30 µg/mL (Bacillus subtilis [1]) [mm] | zone of inhibition at 10 µg/mL (Candida albicans [2]) [mm] | zone of inhibition at 20 µg/mL (Staphylococcus aureus [3]) [mm] | Activity (Mus musculus [4]) [%] | zone of inhibition at 10 µg/mL (Pseudomonas aeruginosa [5]) [mm] | zone of inhibition at 10 µg/mL (Staphylococcus aureus [6]) [mm] | zone of inhibition at 30 µg/mL (Pseudomonas aeruginosa [7]) [mm] | zone of inhibition at 20 µg/mL (Aspergillus niger [8]) [mm] | Activity (Mus musculus [9]) [%] | zone of inhibition at 30 µg/mL (Escherichia coli [10]) [mm] | zone of inhibition at 30 µg/mL (Aspergillus niger [11]) [mm] | zone of inhibition at 30 µg/mL (Staphylococcus aureus [12]) [mm] | Activity (Mus musculus [13]) [%] | inhibition in vivo at 20 mg/kg (Rattus norvegicus [14]) [%] | zone of inhibition at 20 µg/mL (Candida albicans [15]) [mm] | zone of inhibition at 10 µg/mL (Aspergillus niger [16]) [mm] | zone of inhibition at 20 µg/mL (Pseudomonas aeruginosa [17]) [mm] | zone of inhibition at 10 µg/mL (Bacillus subtilis [18]) [mm] | inhibition in vivo at 20 mg/kg (Rattus norvegicus [19]) [%] | zone of inhibition at 20 µg/mL (Bacillus subtilis [20]) [mm] | further results
1 | COc1ccc(Cl)c(-c2nnc3n2NC(c2ccc[nH]2)S3)c1 (stereo not given) | 8.33 | 4.61 | 4.33 | 21.1 | 1.33 | 1.33 | 8 | 9.17 | 14.48 | 14.3 | 12.3 | 8.33 | 4.86 | 20.6 | 8.82 | 4.89 | 4.33 | 1.67 | 18.4 | 4 | inhibition in vivo at 20 mg/kg (Rattus norvegicus [21]): 12.8%; zone of inhibition at 20 µg/mL (Escherichia coli [22]): 7.9 mm; zone of inhibition at 10 µg/mL (Escherichia coli [23]): 4.71 mm; zone of inhibition at 30 µg/mL (Candida albicans [24]): 13.4 mm; inhibition in vivo at 20 mg/kg (Rattus norvegicus [25]): 15.2%
2 | COc1ccc(Cc2nnc3sc(-c4cc(C)nc5ccccc45)nn23)cc1OC | 16.1 | 5.48 | 11.7 | 20.14 | 5.26 | 6.72 | 16.1 | 13 | 11.05 | 16 | 16.7 | 16.6 | 5.96 | 24.9 | 12 | 6.25 | 10.1 | 6.29 | 21.2 | 10.2 | inhibition in vivo at 20 mg/kg (Rattus norvegicus [21]): 10.2%; zone of inhibition at 20 µg/mL (Escherichia coli [22]): 8.8 mm; zone of inhibition at 10 µg/mL (Escherichia coli [23]): 5.25 mm; zone of inhibition at 30 µg/mL (Candida albicans [24]): 17.5 mm; inhibition in vivo at 20 mg/kg (Rattus norvegicus [25]): 13.2%
3 | COc1ccc(Cl)c(-c2nnc3n2NC(c2cccn2C)S3)c1 (stereo not given) | 9.33 | 4.3 | 6.1 | 19.67 | 3.9 | 3.82 | 11.9 | 7.65 | 6.2 | 10.1 | 12.9 | 11 | 4.38 | 20.7 | 7.4 | 4.71 | 7.1 | 3.6 | 18.5 | 6.82 | inhibition in vivo at 20 mg/kg (Rattus norvegicus [21]): 14.1%; zone of inhibition at 20 µg/mL (Escherichia coli [22]): 6.9 mm; zone of inhibition at 10 µg/mL (Escherichia coli [23]): 3.82 mm; zone of inhibition at 30 µg/mL (Candida albicans [24]): 12.6 mm; inhibition in vivo at 20 mg/kg (Rattus norvegicus [25]): 16.8%
4 | COc1ccc(Cc2nnc3n2NC(c2cccn2C)S3)cc1OC (stereo not given) | 9.12 | 4.18 | 5.92 | 19.24 | 4.12 | 3.74 | 11.4 | 7.9 | 10.24 | 10.2 | 12.6 | 10.6 | 5.62 | 19.9 | 7.1 | 4.35 | 7.48 | 3.3 | 18.4 | 6.3 | inhibition in vivo at 20 mg/kg (Rattus norvegicus [21]): 13.4%; zone of inhibition at 20 µg/mL (Escherichia coli [22]): 6.71 mm; zone of inhibition at 10 µg/mL (Escherichia coli [23]): 3.95 mm; zone of inhibition at 30 µg/mL (Candida albicans [24]): 12.1 mm; inhibition in vivo at 20 mg/kg (Rattus norvegicus [25]): 15.8%
